Test results published in ChEMBL document CHEMBL1153509, “2-O-beta-d-glucopyranosyl-sn-glycerol based analogues of sulfoquinovosyldiacylglycerols (SQDG) and their role in inhibiting Epstein-Barr virus early antigen activation” (Bioorg Med Chem, 2009).

What was measured:
[1] = Cytotoxicity against human Raji cells assessed as cell viability at 1000 molar ratio after 48 hrs by trypan blue staining method; type: cell-based; conditions: read-out: Activity
Summary of the method: (§1)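 Raji cells (1×10^6/mL) in RPMI 1640 with 10% fetal calf serum were incubated 48 h at 37 °C with 4 mM n-butyric acid, 32 pmol TPA in DMSO and test compound in DMSO. Compound doses were set as mol ratio to TPA. Viability was read by Trypan Blue staining 2 days after treatment.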

Raji [2] = experiment: Inhibition of 12-O-tetradecanoylphorbol-13-acetate-induced EBV-early antigen activation in human Raji cells assessed as early antigen induction at 10 molar ratio after 48 hrs by conventional indirect immunofluorescence technique relative to TPA; type: cell-based; design: scale not given: the % may be the effect or the level left; conditions: human gammaherpesvirus 4
Summary of the method: (§2)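 Raji cells (1×10^6/mL, RPMI 1640 plus 10% FCS) were incubated at 37 °C for 48 h in medium with 4 mM n-butyric acid, 32 pmol TPA in DMSO and test compound in DMSO, dosed as mol ratio to TPA. EA was detected by indirect immunofluorescence using high-titer EBV-positive NPC patient sera and FITC anti-human IgG, counting at least 500 cells. Runs were in triplicate. Results are expressed as % of the butyric acid plus TPA control (100%).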

[3] = Inhibition of 12-O-tetradecanoylphorbol-13-acetate-induced EBV-early antigen activation in human Raji cells assessed per TPA after 48 hrs by conventional indirect immunofluorescence technique; type: cell-based, human gammaherpesvirus 4
Summary of the method: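 Raji cells (1×10^6/mL) were treated at 37 °C for 48 h with 4 mM n-butyric acid, 32 pmol TPA and test compound in DMSO. EA-positive cells were scored by indirect immunofluorescence (NPC patient sera, FITC anti-human IgG), at least 500 cells per run, in triplicate. IC50 was given as the compound/TPA mol ratio inhibiting 50% of the TPA-activated positive control.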

[4] = Cytotoxicity against human Raji cells assessed as cell viability at 10 molar ratio after 48 hrs by trypan blue staining method; type: cell-based; conditions: read-out: Activity; summary of the method: as §1
Raji [5] = experiment: Inhibition of 12-O-tetradecanoylphorbol-13-acetate-induced EBV-early antigen activation in human Raji cells assessed as early antigen induction at 500 molar ratio after 48 hrs by conventional indirect immunofluorescence technique relative to TPA; type: cell-based; design: scale not given: the % may be the effect or the level left; conditions: human gammaherpesvirus 4; summary of the method: as §2
Raji [6] = experiment: Inhibition of 12-O-tetradecanoylphorbol-13-acetate-induced EBV-early antigen activation in human Raji cells assessed as early antigen induction at 1000 molar ratio after 48 hrs by conventional indirect immunofluorescence technique relative to TPA; type: cell-based; design: scale not given: the % may be the effect or the level left; conditions: human gammaherpesvirus 4; summary of the method: as §2
[7] = Cytotoxicity against human Raji cells assessed as cell viability at 100 molar ratio after 48 hrs by trypan blue staining method; type: cell-based; conditions: read-out: Activity; summary of the method: as §1
[8] = Cytotoxicity against human Raji cells assessed as cell viability at 500 molar ratio after 48 hrs by trypan blue staining method; type: cell-based; conditions: read-out: Activity; summary of the method: as §1
Raji [9] = experiment: Inhibition of 12-O-tetradecanoylphorbol-13-acetate-induced EBV-early antigen activation in human Raji cells assessed as early antigen induction at 100 molar ratio after 48 hrs by conventional indirect immunofluorescence technique relative to TPA; type: cell-based; design: scale not given: the % may be the effect or the level left; conditions: human gammaherpesvirus 4; summary of the method: as §2

Row | IC50 [3] | SMILES | viability at 48 h, 1000 molar ratio [1] | Activity (Raji [2]) | viability at 48 h, 10 molar ratio [4] | Activity (Raji [5]) | Activity (Raji [6]) | viability at 48 h, 100 molar ratio [7] | viability at 48 h, 500 molar ratio [8] | Activity (Raji [9])
1 | 350 mol ratio/TPA | CCCCCC(=O)OCCO[C@@H]1O[C@H](CO)[C@H](O)[C@H](O)[C@H]1O | 70% | 100% | 80% | 49.5% | 6.7% | 80% | 80% | 78.5%
2 | 484 mol ratio/TPA | CCCCCCCCCCCCCCCCCC(=O)OCC(COC(=O)CCCCCCCCCCCCCCCCC)O[C@@H]1O[C@H](CO)[C@@H](O)[C@H](O)[C@H]1O | 60% | 100% | 80% | 57.8% | 16.2% | 80% | 70% | 82.8%
3 | 327 mol ratio/TPA | CCCCCC(=O)OCC(COC(=O)CCCCC)O[C@@H]1O[C@H](CO)[C@@H](O)[C@H](O)[C@H]1O | 60% | 100% | 80% | 46.8% | 9.3% | 80% | 70% | 76.9%
4 | 37.3 mol ratio/TPA | CCCCCC(=O)OC[C@H](CO)O[C@@H]1O[C@H](COC(=O)CCCCC)[C@@H](O)[C@H](O)[C@H]1O | 70% | 71.5% | 80% | 15.1% | 0% | 80% | 80% | 34.6%
5 | 581 mol ratio/TPA | CCCCCCCCCCCC(=O)OCC(COC(=O)CCCCCCCCCCC)O[C@@H]1O[C@H](CS(=O)(=O)[O-])[C@@H](O)[C@H](O)[C@H]1O.[Na+] | 50% | 100% | 80% | 62.6% | 23.4% | 80% | 70% | 85.2%
6 | 402 mol ratio/TPA | CCCCCCCCCCCC(=O)OCC(COC(=O)CCCCCCCCCCC)O[C@@H]1O[C@H](CO)[C@@H](O)[C@H](O)[C@H]1O | 60% | 100% | 80% | 52.4% | 13% | 80% | 70% | 80.5%
7 | 632 mol ratio/TPA | CCCCCCCCCCCCCCCCCC(=O)OCC(COC(=O)CCCCCCCCCCCCCCCCC)O[C@@H]1O[C@H](CS(=O)(=O)[O-])[C@@H](O)[C@H](O)[C@H]1O.[Na+] | 50% | 100% | 80% | 65.1% | 25.1% | 80% | 70% | 87.4%
8 | 539 mol ratio/TPA | CCCCCC(=O)OCC(COC(=O)CCCCC)O[C@@H]1O[C@H](CS(=O)(=O)[O-])[C@@H](O)[C@H](O)[C@H]1O.[Na+] | 50% | 100% | 80% | 60.5% | 20.3% | 80% | 70% | 84.3%
